Where “and” joins values, the source holds several entries; their conditions need not be identical. Equal values may be shown once.
How the values were obtained:
[1] = target: Hemoglobin subunit beta (Homo sapiens) (UniProt P68871); assay: Percent modification of human Hemoglobin beta (100 uM) after 3h of incubation
Method in brief: (§1)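 HbA·CO at 100 μM final (tetramer) reacted with isothiocyanate at a 2:1 compound:Hb molar ratio in 50 mM ammonium acetate, pH 7.3, with 2% DMSO or buffer alone, for 3 h at 37 °C. An aliquot was diluted in acetonitrile/water with 0.2% formic acid and analysed by electrospray MS to give percent modified α- and β-subunit. Some compounds were run in triplicate.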

[2] = target: Hemoglobin subunit alpha (Homo sapiens) (UniProt P69905); assay: Percent modification of human Hemoglobin alpha (100 uM) after 3h of incubation; method in brief: as §1
Chain of Hemoglobin subunit alpha (Homo sapiens) (P69905 whole entry): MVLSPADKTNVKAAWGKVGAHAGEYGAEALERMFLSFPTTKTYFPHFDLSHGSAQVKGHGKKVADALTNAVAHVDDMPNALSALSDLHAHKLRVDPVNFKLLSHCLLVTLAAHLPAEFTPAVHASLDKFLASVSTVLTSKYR

[3] = target: T1, Hemoglobin HbA (Homo sapiens) (UniProt P69905+P68871); assay: Ratio of compound modified hemoglobin aggregation […]; assay type: functional
T1 sequence (P68871 2-147 partner limits assumed): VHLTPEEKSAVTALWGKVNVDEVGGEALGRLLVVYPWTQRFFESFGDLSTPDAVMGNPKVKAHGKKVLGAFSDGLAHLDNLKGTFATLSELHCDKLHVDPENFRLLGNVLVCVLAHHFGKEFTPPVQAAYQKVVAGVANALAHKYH
T1 sequence (P69905 2-142 limits assumed): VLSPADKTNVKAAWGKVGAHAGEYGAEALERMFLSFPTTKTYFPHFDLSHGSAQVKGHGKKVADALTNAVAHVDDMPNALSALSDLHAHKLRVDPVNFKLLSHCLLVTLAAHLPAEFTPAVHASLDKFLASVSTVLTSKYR

[4] = target: Hemoglobin subunit alpha (Homo sapiens) (UniProt P69905); assay: Percent modification of human hemoglobin alpha (100 uM) after 3h of incubation; method in brief: as §1
[5] = target: T1, Hemoglobin HbA (Homo sapiens); assay: Affinity towards oxygen by hemoglobin after modification by compound; assay type: functional
[6] = target: Hemoglobin subunit alpha (Homo sapiens) (UniProt P69905); assay: Percent modification of alpha-subunit of human hemoglobin (100 uM) after 3h of incubation; method in brief: as §1
[7] = target: T1, Hemoglobin HbA (Homo sapiens); assay: Inhibition of sickle hemoglobin aggregation using standard saturation solubility (CSAT) assay; assay type: functional
Method in brief: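 Saturation solubility (Csat) of deoxy HbS or inhibitor-modified HbS in 50 mM phosphate, pH 7.0. CO is removed by photodissociation under oxygen. HbSO2 at 35 g/dL is deoxygenated on ice with 0.9 M sodium dithionite solution, then centrifuged 1 h at 30 °C. Supernatant Hb is measured spectrophotometrically, and activity is expressed as the solubility increase over the unmodified HbS control.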

Chain of Hemoglobin subunit beta (Homo sapiens) (P68871 2-147 limits assumed): as the sequence (P68871 2-147 partner limits assumed) above

Row | Structure (SMILES) | Modification [1] | Modification [2] [%] | Csat/Co [3] | Modification [4] | Co [5] | Modification [6] [%] | Csat [7]
1 | N#CSc1ccc(CCO)cc1 | 8% and 9% (2×) | 66 | 1.1 | 72% | 17 g/dL | 72 | 18.7 g/dL
2 | CCN(CC)CCCSC#N | 37% | – | 1.24 and 1.2 and 1.22 | 0% | 16.1 g/dL and 16.3 g/dL and 16.2 g/dL | – | 19.9 g/dL and 19.6 g/dL and 19.7 g/dL
3 | CN(C)CCCCCSC#N | – | – | 1.34 and 1.35 and 1.37 | – | 15.9 g/dL and 15 g/dL and 15.1 g/dL | – | 21.3 g/dL and 20.2 g/dL and 20.7 g/dL
4 | CCN(CC)CCNC(=O)c1ccc(SC#N)cc1 | 17% and 16% and 15% | 40 | – | 36% and 42% | – | – | –
5 | N#CSCCCN1CCCC1=O | 24% | – | – | 0% | – | – | –
6 | N#CSc1ccc(CC(=O)O)cc1 | 13% | – | – | 42% | – | – | –
7 | N#CSCCCCCO | – | – | 1.11 | – | 17 g/dL | – | 18.8 g/dL
8 | CCN(CC)CCSC#N | – | – | 1.24 and 1.22 (2×) | – | 17 g/dL and 16.2 g/dL and 16.5 g/dL | – | 21 g/dL and 19.8 g/dL and 20.1 g/dL
9 | N#CSCc1ccncc1 | 58% | – | – | 6% | – | – | –
10 | N#CSC1CCC(O)CC1 (stereo not given) | 18% | – | – | 0% | – | – | –
11 | N#CSCCc1c[nH]c2ccccc12 | 24% | – | – | 7% | – | – | –
12 | N#CSc1ccc(O)cc1 | 8% | 51 | – | – | – | – | –
13 | N#CSc1ccc(C(=O)O)c(O)c1 | 3% | – | – | 35% | – | – | –
14 | N#CSCCCn1ccnc1 | 13% | – | 1.21 and 1.15 and 1.18 | 7% | 17 g/dL and 16.2 g/dL and 16.5 g/dL | – | 20.6 g/dL and 18.6 g/dL and 19.6 g/dL
15 | CN(C)CCCCSC#N | – | – | 1.23 and 1.22 and 1.27 | – | 15.3 g/dL and 15.6 g/dL and 15.1 g/dL | – | 18.8 g dl-1 and 19.1 g dl-1 (2×)
16 | N#CSCCN1CCCCC1 | – | – | 1.24 (2×) and 1.23 | – | 16.8 g/dL and 16.4 g/dL and 16.5 g/dL | – | 20.9 g/dL and 20.1 g/dL and 20.5 g/dL
17 | CCN(CC)CCCCCSC#N | – | – | 1.33 and 1.36 and 1.35 | – | 15.9 g/dL and 15 g/dL and 15.1 g/dL | – | 21.1 g dl-1 and 20.4 g dl-1 (2×)
18 | CN(C)c1ccc(SC#N)cc1 | 10% | 48 | 1.07 | – | 17 g/dL | – | 18.2 g/dL
19 | COC(CSC#N)OC | 33% | – | 1.07 (2×) and 1.04 | 11% | 17 g/dL and 16.2 g/dL and 16.5 g/dL | – | 18.2 g/dL and 17.4 g/dL and 17.3 g/dL
20 | CCN(CC)CCCCSC#N | – | – | 1.3 (2×) and 1.27 | – | 15.9 g/dL and 15 g/dL and 15.1 g/dL | – | 20.7 g/dL and 19.1 g/dL and 19.7 g/dL
21 | N#CCCSC#N | 21% | – | 1.08 and 1.1 and 1.09 | 10% | 16.1 g/dL and 16.3 g/dL and 16.2 g/dL | – | 17.4 g/dL and 17.8 g/dL and 17.7 g/dL

From ChEMBL document CHEMBL1136727, “Regioselective covalent modification of hemoglobin in search of antisickling agents” (J Med Chem, 2003)
